A selection: hits, their analogues and other compounds. The true share with any hit is near 0.96%.
LAP4 TOR yeast: alters LAP4-GFP fluorescence in TOR pathway yeast screen; S. cerevisiae LAP4-GFP multiplex, flow cytometry GFP, 3 h; median GFP as percent of DMSO wells; GFP response vs DMSO, % at 10 µM; 320,000 tested, 0.34% active;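 active = GFP response vs DMSO above a set limit, about the screen mean plus 3 SD, cut at about 150% in these data; inconclusive = under 70 cell events counted for the yeast strain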
CIT2-GFP yeast: yeast TOR pathway CIT2-GFP modulation. S. cerevisiae CIT2-GFP strain, flow cytometry, 3 h; 100 means same as DMSO wells. 320,000 tested, 0.065% active. GFP response vs DMSO, % at 10 µM;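 active = GFP response relative to DMSO above a set limit, near the screen mean plus 3 SD, cut at about 150% in these data; inconclusive = Fewer than 70 cells measured for a yeast strain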;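 note: ratio of well median GFP fluorescence to mean of DMSO wells on the plate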
T cell modulator: T cell immune modulators affecting CD8 T cell-vesicle binding; 2C CD8+ T cell-vesicle binding, flow cytometry; stronger effect = lower value; response (vesicle binding), % at 7 µM; 330,000 tested, 0.068% active;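 active = response, share of CD8 T cells binding vesicles, and their 90th percentile fluorescence all below set limits, cut at about 80% in these data, passing the limit was not always enough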;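 note: values below 100% mean blocked vesicle binding to the CD8+ T cells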
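System: murine 2C transgenic CD8+ T lymphocytes; also added: QL9-loaded Drosophila micro-vesicles; times: binding 1.5 h at 37 °C; measured by: flow cytometry, PE anti-B7-1 (FL2) versus Alexa647 anti-CD8 (FL8), PFA-fixed; control set: Peptide-free naked vesicles (low) and QL9 vesicles with 0.7% DMSO vehicle (high)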
MEP2 TOR yeast: yeast TOR pathway MEP2-GFP modulation | S. cerevisiae MEP2-GFP strain, flow cytometry GFP, 3 h; 100% = DMSO control level | GFP response vs DMSO, % at 10 µM | 330,000 tested, 0.51% active | AID 2016;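 active = GFP response versus DMSO above a set limit, roughly screen mean plus 3 SD, cut at about 180% in these data; inconclusive = fewer than 70 cells counted for a yeast strain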;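 note: median GFP fluorescence of the barcode-gated MEP2-GFP cells per well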
RPL19A TOR yeast: yeast TOR pathway RPL19A-GFP modulation; percent response vs DMSO, % at 10 µM; S. cerevisiae RPL19A-GFP strain, flow cytometry, 3 h; stronger effect = lower value; 330,000 tested, 0.3% active;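 active = percent response vs DMSO below 50%; inconclusive = fewer than 70 events counted for the yeast strain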;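 note: median channel GFP fluorescence of the barcoded RPL19A-GFP strain; lower means less RPL19A-GFP as with rapamycin TOR inhibition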
AGP1 TOR yeast: yeast TOR pathway AGP1-GFP modulation; S. cerevisiae AGP1-GFP multiplex flow cytometry, 3 h; GFP as percent of DMSO wells; GFP response vs DMSO, % at 10 µM; 320,000 tested, 0.02% active; AID 2066;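 active = GFP response relative to DMSO above a set limit, near screen average plus 3 SD, cut at about 150% in these data; inconclusive = fewer than 70 cells counted for the yeast strain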;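 note: median GFP channel fluorescence of the gated AGP1 strain per well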
Hits are given with their value; [ ] = another dose, or the depositor's remark.

What do the screens show for `O=Nc1c(O)c2ccccc2c2ccccc12`?
LAP4 TOR yeast: 210; CIT2-GFP yeast: inactive; T cell modulator: inactive; MEP2 TOR yeast: inactive; RPL19A TOR yeast: inactive; AGP1 TOR yeast: inactive

What do the screens show for `COc1ccccc1NC(=O)c1nc[nH]c1C(=O)Nc1ccccc1OC`?
LAP4 TOR yeast: inactive; CIT2-GFP yeast: inconclusive; T cell modulator: inactive; MEP2 TOR yeast: 558[may fluoresce violet]; RPL19A TOR yeast: 42[may fluoresce violet]

Results for COc1ccc(C2c3c(oc4ccccc4c3=O)C(=O)N2CCN2CCOCC2)cc1OC (configuration not stated) ?
LAP4 TOR yeast: inactive; CIT2-GFP yeast: inactive; T cell modulator: inactive; MEP2 TOR yeast: 188; RPL19A TOR yeast: inactive; AGP1 TOR yeast: inactive

What do the screens show for `O=S(=O)(c1ccccc1Cl)N1CCC(Cc2ccccc2)CC1`?
LAP4 TOR yeast: inactive; CIT2-GFP yeast: inactive; T cell modulator: inactive; MEP2 TOR yeast: inactive; RPL19A TOR yeast: inactive; AGP1 TOR yeast: inactive

Results for Cc1ccc(S(=O)(=O)NCCC(=O)OCC(=O)Nc2cccc(Cl)c2)cc1 ?
LAP4 TOR yeast: inactive; CIT2-GFP yeast: inactive; T cell modulator: inactive; MEP2 TOR yeast: inactive; RPL19A TOR yeast: inactive; AGP1 TOR yeast: inactive

Results for CCN(CC)c1ccc(/C=C/C(=O)C2C(=O)C=C(C)OC2=O)cc1 (configuration not stated) ?
LAP4 TOR yeast: 429[may fluoresce violet]; CIT2-GFP yeast: inconclusive; T cell modulator: inactive; MEP2 TOR yeast: 462[may fluoresce violet]; RPL19A TOR yeast: inactive; AGP1 TOR yeast: inactive

How did Cc1c(C)c2cc(Cl)c(O)c(CN(C)C)c2oc1=O do in these assays?
LAP4 TOR yeast: inactive; CIT2-GFP yeast: inconclusive; T cell modulator: inactive; MEP2 TOR yeast: inactive; RPL19A TOR yeast: inactive; AGP1 TOR yeast: inactive

How did O=S(=O)(c1ccc(F)cc1)N1CCN(CC2CC3C=CC2C3)CC1 (configuration not stated) do in these assays?
LAP4 TOR yeast: inactive; CIT2-GFP yeast: inconclusive; T cell modulator: inactive; MEP2 TOR yeast: 207[may fluoresce violet]; RPL19A TOR yeast: inactive; AGP1 TOR yeast: inactive

How did COc1ccc(C(CNC(=O)CNC(=O)c2ccc(F)cc2)N2CCCC2)cc1 (configuration not stated) do in these assays?
LAP4 TOR yeast: inactive; CIT2-GFP yeast: inactive; T cell modulator: inactive; MEP2 TOR yeast: inactive; RPL19A TOR yeast: inactive; AGP1 TOR yeast: inactive

Results for CCOC(=O)C(=O)Nc1cc([N+](=O)[O-])ccc1C ?
LAP4 TOR yeast: inactive; CIT2-GFP yeast: inactive; T cell modulator: inactive; MEP2 TOR yeast: inactive; RPL19A TOR yeast: inactive; AGP1 TOR yeast: inactive

Results for COc1ccc(C(CNC(=O)Cc2c(F)cccc2Cl)N2CCCCC2)cc1 (configuration not stated) ?
LAP4 TOR yeast: inactive; CIT2-GFP yeast: inconclusive; T cell modulator: inactive; MEP2 TOR yeast: 299[may fluoresce violet]; RPL19A TOR yeast: inactive; AGP1 TOR yeast: inactive

What do the screens show for `CCOC(=O)N/C(N)=N/c1nc2ccccc2s1`?
LAP4 TOR yeast: 168; CIT2-GFP yeast: inactive; T cell modulator: inactive; MEP2 TOR yeast: inactive; RPL19A TOR yeast: inactive; AGP1 TOR yeast: inactive

What do the screens show for `Cn1c(CBr)c(C(=O)c2ccc([N+](=O)[O-])cc2)c(=O)n(C)c1=O`?
LAP4 TOR yeast: inactive; CIT2-GFP yeast: inconclusive; T cell modulator: inactive; MEP2 TOR yeast: 444[may fluoresce violet]; RPL19A TOR yeast: inactive; AGP1 TOR yeast: inconclusive

What do the screens show for `COc1cc(C(=O)COC(=O)c2ccc([N+](=O)[O-])o2)cc(OC)c1OC`?
LAP4 TOR yeast: inactive; CIT2-GFP yeast: inactive; T cell modulator: inactive; MEP2 TOR yeast: inactive; RPL19A TOR yeast: inactive; AGP1 TOR yeast: inactive

How did CCn1nc(C(=O)NCCc2ccc3c(c2)OCCO3)c2ccccc2c1=O do in these assays?
LAP4 TOR yeast: inactive; CIT2-GFP yeast: inactive; T cell modulator: 47; MEP2 TOR yeast: inactive; RPL19A TOR yeast: inactive; AGP1 TOR yeast: inactive

What do the screens show for `CCCCCCCCc1nnc(N)s1`?
LAP4 TOR yeast: inactive; CIT2-GFP yeast: inactive; T cell modulator: inactive; MEP2 TOR yeast: inactive; RPL19A TOR yeast: inactive; AGP1 TOR yeast: inactive

Results for COc1cccc(C(=O)Nc2ccc(NC(=O)c3cc4ccccc4o3)c(OC)c2)c1 ?
LAP4 TOR yeast: inactive; CIT2-GFP yeast: inactive; T cell modulator: inactive; MEP2 TOR yeast: inactive; RPL19A TOR yeast: inactive; AGP1 TOR yeast: inactive

What do the screens show for `COc1ccc(/C=C(/NC(=O)c2ccccc2)C(=O)NCc2ccco2)cc1`?
LAP4 TOR yeast: inactive; CIT2-GFP yeast: inconclusive; T cell modulator: inactive; MEP2 TOR yeast: inconclusive; RPL19A TOR yeast: 46[may fluoresce violet]; AGP1 TOR yeast: inconclusive

Results for O=C(Nc1ccncc1)c1ccccc1-c1ccccc1 ?
LAP4 TOR yeast: inactive; CIT2-GFP yeast: inactive; T cell modulator: inactive; MEP2 TOR yeast: inactive; RPL19A TOR yeast: inactive; AGP1 TOR yeast: inactive

Results for COc1ccc(N2CCN(S(=O)(=O)c3cnc[nH]3)CC2)cc1 ?
LAP4 TOR yeast: inactive; CIT2-GFP yeast: inactive; T cell modulator: inactive; MEP2 TOR yeast: inactive; RPL19A TOR yeast: inactive; AGP1 TOR yeast: inactive

What do the screens show for `N#Cc1sc(NCc2ccccn2)nc1Cl`?
LAP4 TOR yeast: inactive; CIT2-GFP yeast: inactive; T cell modulator: inactive; MEP2 TOR yeast: inactive; RPL19A TOR yeast: inactive; AGP1 TOR yeast: inactive

Results for COc1ccc(/C=N/Nc2ccc([N+](=O)[O-])cc2)cc1O ?
LAP4 TOR yeast: inactive; CIT2-GFP yeast: inactive; T cell modulator: inactive; MEP2 TOR yeast: inactive; RPL19A TOR yeast: inactive; AGP1 TOR yeast: inactive

How did Cc1ccc(S(=O)(=O)N2CCN(C3CC4CCC3C4)CC2)cc1 (configuration not stated) do in these assays?
LAP4 TOR yeast: inactive; CIT2-GFP yeast: inactive; T cell modulator: inactive; MEP2 TOR yeast: inactive; RPL19A TOR yeast: inactive; AGP1 TOR yeast: inactive

How did CCCCNC(=O)C1CC(=O)N(CCc2ccccc2)C1 (configuration not stated) do in these assays?
LAP4 TOR yeast: inactive; CIT2-GFP yeast: inactive; T cell modulator: inactive; MEP2 TOR yeast: inactive; RPL19A TOR yeast: inactive; AGP1 TOR yeast: inactive

How did Cc1ccc(OCCN(C)C(=O)c2cc(COc3ccc(F)cc3F)on2)cc1 do in these assays?
LAP4 TOR yeast: inactive; CIT2-GFP yeast: inactive; T cell modulator: inactive; MEP2 TOR yeast: inactive; RPL19A TOR yeast: inactive; AGP1 TOR yeast: inactive

What do the screens show for `COc1ccc(S(=O)(=O)N2CCOCC2)cc1Cl`?
LAP4 TOR yeast: inactive; CIT2-GFP yeast: inconclusive; T cell modulator: inactive; MEP2 TOR yeast: 299[may fluoresce violet]; RPL19A TOR yeast: inactive; AGP1 TOR yeast: inactive

Results for Cc1ccc2nc3nc(NCC4CCCO4)c(C(=O)NC4CCCC4)cc3c(=O)n2c1 (configuration not stated) ?
LAP4 TOR yeast: inactive; CIT2-GFP yeast: inconclusive; T cell modulator: inactive; MEP2 TOR yeast: 267[may fluoresce violet]; RPL19A TOR yeast: 22[may fluoresce violet]; AGP1 TOR yeast: inconclusive

How did CCCc1cc(NCC2CCCO2)n2c(nc3ccccc32)c1C#N (configuration not stated) do in these assays?
LAP4 TOR yeast: inactive; CIT2-GFP yeast: inconclusive; T cell modulator: inactive; MEP2 TOR yeast: 537[may fluoresce violet]; RPL19A TOR yeast: 30[may fluoresce violet]

Screening data as filed in PubChem BioAssay.
